How the values were obtained:
[1] = tested on: WI-38; experiment: Cytotoxicity against human WI-38 cells assessed as reduction in cell viability after 48 hrs by MTT assay; type: cell-based; conditions: WI-38, 48 h
Method in brief: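 Cells from ATCC grown in DMEM with 10% FBS, insulin and 1% penicillin-streptomycin. Plated at 1.2-1.8 × 10,000 cells/well for 24 h, then exposed to compounds in DMSO vehicle for 48 h. MTT 0.5 mg/ml added for 2 h; absorbance read at 570 nm. Experiments run in triplicate.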

[2] = tested on: Mus musculus; experiment: Anticonvulsant activity against mouse model of LiCa/pilocarpine-induced status epilepticus assessed as mean power frequency at 20 mg/kg, po for 10 days by EEG method relative to control; type: functional; conditions: time 10 day
Method in brief: (§1)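 Male mice (20-30 g), five per group, dosed orally once daily for 10 days. Status epilepticus was then induced with LiCa (3 mEq/kg i.p.), atropine sulfate (1 mg/kg i.p.) 30 min before pilocarpine, and pilocarpine HCl (300 mg/kg i.p.) 2 h after LiCa. Normal controls received oral distilled water. Comparators were untreated SE, phenytoin and lamotrigine. One-way ANOVA with Tukey post-hoc; mean ± SD.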

[3] = tested on: Mus musculus; experiment: Anticonvulsant activity against mouse model of LiCa/pilocarpine-induced status epilepticus assessed as spectral edge frequency at 20 mg/kg, po for 10 days by EEG method relative to control; type: functional; conditions: time 10 day; method in brief: as §1
[4] = tested on: Mus musculus; experiment: Anticonvulsant activity against mouse model of LiCa/pilocarpine-induced status epilepticus assessed as total power at 20 mg/kg, po for 10 days by EEG method relative to control; type: functional; conditions: time 10 day; method in brief: as §1
[5] = tested on: Mus musculus; experiment: Anticonvulsant activity against mouse model of LiCa/pilocarpine-induced status epilepticus assessed as amplitude at 20 mg/kg, po for 10 days by EEG method relative to control; type: functional; conditions: time 10 day; method in brief: as §1
[6] = tested on: Mus musculus; experiment: Anticonvulsant activity against mouse model of LiCa/pilocarpine-induced status epilepticus assessed as amplitude density at 20 mg/kg, po for 10 days by EEG method relative to control; type: functional; conditions: time 10 day; method in brief: as §1
[7] = tested on: Mus musculus; experiment: Anticonvulsant activity against mouse model of LiCa/pilocarpine-induced status epilepticus assessed as power pV2 at 20 mg/kg, po for 10 days by EEG method relative to control; type: functional; conditions: time 10 day; method in brief: as §1
[8] = tested on: Mus musculus; experiment: Anticonvulsant activity against mouse model of LiCa/pilocarpine-induced status epilepticus assessed as total power density at 20 mg/kg, po for 10 days by EEG method relative to control; type: functional; conditions: time 10 day; method in brief: as §1
[9] = tested on: Mus musculus; experiment: Anticonvulsant activity against mouse model of LiCa/pilocarpine-induced status epilepticus assessed as delta at 20 mg/kg, po for 10 days by EEG method relative to control; type: functional; conditions: time 10 day; method in brief: as §1
[10] = tested on: Mus musculus; experiment: Anticonvulsant activity against mouse model of LiCa/pilocarpine-induced status epilepticus assessed as theta at 20 mg/kg, po for 10 days by EEG method relative to control; type: functional; conditions: time 10 day; method in brief: as §1
[11] = tested on: Mus musculus; experiment: Anticonvulsant activity against mouse model of LiCa/pilocarpine-induced status epilepticus assessed as alpha at 20 mg/kg, po for 10 days by EEG method relative to control; type: functional; conditions: time 10 day; method in brief: as §1
[12] = tested on: Mus musculus; experiment: Anticonvulsant activity against mouse model of LiCa/pilocarpine-induced status epilepticus assessed as MDA level in brain at 20 mg/kg, po for 10 days by calorimetric method relative to control; type: functional; conditions: time 10 day; method in brief: as §1
[13] = tested on: Mus musculus; experiment: Anticonvulsant activity against mouse model of LiCa/pilocarpine-induced status epilepticus assessed as GSH level in brain at 20 mg/kg, po for 10 days by calorimetric method relative to control; type: functional; conditions: time 10 day; method in brief: as §1
[14] = tested on: Mus musculus; experiment: Anticonvulsant activity against mouse model of LiCa/pilocarpine-induced status epilepticus assessed as GABA level in brain at 20 mg/kg, po for 10 days by ELISA relative to control; type: functional; conditions: time 10 day; method in brief: as §1
[15] = tested on: Mus musculus; experiment: Anticonvulsant activity against mouse model of LiCa/pilocarpine-induced status epilepticus assessed as Glutamate level in brain at 20 mg/kg, po for 10 days by ELISA relative to control; type: functional; conditions: time 10 day; method in brief: as §1

SMILES | IC50 [1] [nM] | Activity [2] [%] | Activity [3] [%] | Activity [4] [%] | Activity [5] [%] | Activity [6] [%] | Activity [7] [%] | Activity [8] [%] | Activity [9] [%] | Activity [10] [%] | Activity [11] [%] | Activity [12] [%] | Activity [13] [%] | Activity [14] [%] | Activity [15] [%]
Cc1nn(-c2ccccc2)c2nc(CC(=O)N3NC(=O)/C(=C\c4ccccc4)N=C3c3ccc(Cl)cc3)[nH]c(=O)c12 | 80.2 | -28.52 | -17.33 | 0.29 | 55.11 | 68.09 | 117.95 | 175.43 | 264.98 | 34.99 | 34.85 | -46.88 | 191.86 | 40.05 | -45.51
COc1ccc(/C=C2/N=C(c3ccc(C)cc3)N(C(=O)Cc3nc4c(c(C)nn4-c4ccccc4)c(=O)[nH]3)NC2=O)cc1 | 18.6 | -33 | -26.44 | 33.82 | 80.44 | 82.98 | 218.96 | 264.63 | 362.78 | 27.12 | 0.71 | -69.49 | 50.67 | 71.88 | -50.42
Cc1nn(-c2ccccc2)c2nc(C(=O)N3NC(=O)/C(=C/c4ccc(Cl)cc4)N=C3c3ccc(Cl)cc3)[nH]c(=O)c12 | 19.3 | -37.61 | -21.45 | 37.32 | 89.78 | 54.1 | 225.84 | 233.86 | 313.77 | 41.15 | 4.62 | -63.24 | 144.08 | 74.49 | -57.79
Cc1ccc(C2=N/C(=C/c3ccccc3)C(=O)NN2C(=O)Cc2nc3c(c(C)nn3-c3ccccc3)c(=O)[nH]2)cc1 | 85.6 | -46.23 | -29 | 23.32 | 90.67 | 110.33 | 243.46 | 302.31 | 366.41 | 11.83 | -5.99 | -69.74 | 188.85 | 91.22 | -82.89
COc1ccc(/C=C2/N=C(c3ccccc3)N(C(=O)Cc3nc4c(c(C)nn4-c4ccccc4)c(=O)[nH]3)NC2=O)cc1 | 17.2 | -39.36 | -21.87 | 16.62 | 66.22 | 47.72 | 167.62 | 215.63 | 266.63 | 24.43 | 2.55 | -66.91 | 136.46 | 104.31 | -75.98
CS(=O)(=O)CCNCc1ccc(-c2ccc3ncnc(Nc4ccc(OCc5cccc(F)c5)c(Cl)c4)c3c2)o1 [LAPATINIB] | 45.2 | -50.58 | -34.07 | 33.24 | 122.67 | 142.55 | 272.65 | 346.9 | 425.44 | 12.11 | -8.6 | -57.67 | 172.32 | 83.04 | -81.12
COc1ccc(/C=C2\N=C(c3ccc(Cl)cc3)N(C(=O)c3nc4c(c(C)nn4-c4ccccc4)c(=O)[nH]3)NC2=O)cc1 | 25 | -40.42 | -22.51 | 14.87 | 71.11 | 46.81 | 190.77 | 245.46 | 330.62 | 20.25 | -4.74 | -67.54 | 150.97 | 87.03 | -66.54
Cc1nn(-c2ccccc2)c2nc(C(=O)N3NC(=O)/C(=C/c4ccccc4)N=C3c3ccc(Cl)cc3)[nH]c(=O)c12 | 55 | -22.83 | -13.59 | 10.2 | 54.67 | 76.29 | 133.56 | 200.5 | 254.07 | 16.08 | 27.21 | -55.28 | 80.37 | 89.37 | -39.91
Cc1nn(-c2ccccc2)c2nc(C(=O)N3NC(=O)/C(=C/c4ccccc4)N=C3c3ccccc3)[nH]c(=O)c12 | 49.5 | -30.24 | -16.31 | 13.12 | 67.11 | 78.42 | 138.76 | 229.32 | 314.32 | 28.9 | 12.39 | -72.13 | 154.11 | 61.71 | -58.33
O=C1NC(=O)C(c2ccccc2)(c2ccccc2)N1 [PHENYTOIN] |  | -58.54 | -38.74 | 51.6 | 158.67 | 175.08 | 332.89 | 381.63 | 485.9 | 19.76 | -14.82 | -56.88 | 156.39 | 92.87 | -81.35
Cc1nn(-c2ccccc2)c2nc(CC(=O)N3NC(=O)/C(=C\c4ccc(Cl)cc4)N=C3c3ccc(Cl)cc3)[nH]c(=O)c12 | 12.9 | -25.05 | -13.39 | 0.58 | 45.78 | 69.3 | 126.51 | 181.99 | 239.87 | 54.18 | 35.86 | -60.61 | 146.06 | 82.22 | -58.56
Cc1ccc(C2=N/C(=C\c3ccccc3)C(=O)NN2C(=O)c2nc3c(c(C)nn3-c3ccccc3)c(=O)[nH]2)cc1 | 24.5 | -37.93 | -22.26 | 15.45 | 62.22 | 36.17 | 143.79 | 210.16 | 241.85 | 32.01 | 9.13 | -66.18 | 173.91 | 59.73 | -72.91
Cc1nn(-c2ccccc2)c2nc(CC(=O)N3NC(=O)/C(=C\c4ccc(Cl)cc4)N=C3c3ccccc3)[nH]c(=O)c12 | 111 | -44.11 | -28.09 | 23.03 | 82.67 | 63.22 | 204.36 | 248.78 | 327.42 | 20.33 | 0.12 | -74.39 | 170 | 80.61 | -76.98
COc1ccc(/C=C2\N=C(c3ccccc3)N(C(=O)c3nc4c(c(C)nn4-c4ccccc4)c(=O)[nH]3)NC2=O)cc1 | 97.7 | -48.49 | -25.28 | 30.61 | 99.56 | 88.15 | 230.03 | 265.27 | 368.94 | 29.32 | -5.51 | -54.04 | 141.33 | 68.66 | -76.21
